Screens deposited in PubChem by Columbia University Molecular Screening Center.
Shown is part of a subset that was picked to be rich in hits.
INS promoter act = TRM-6 insulin promoter activation | TRM-6 cells, insulin promoter eGFP reporter, imaging; plate-scaled: unstimulated 0, stimulated control 100 | activation, % at 2 µM | 0.81% of 130,000 active | AID 1296;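 active = activation at 2 µM above a set limit, confirmed on inspection of the cell images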;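 also: share of cells whose green reporter signal exceeds an intensity cutoff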
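Test system: human fetal islet-derived TRM-6 cells with tamoxifen-inducible insulin promoter–eGFP reporter; schedule: overnight tamoxifen, then two-day compound incubation at 37 °C; measured by: high-content imaging of fixed cells with Hoechst nuclear stain; evaluation: percent cells above green-intensity threshold, converted to percent activation versus plate controls; control set: stimulated and unstimulated wells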
* hit, by the source's call.

SMILES	INS promoter act
Cc1cc(N2CCCCCC2)nc2ccc(F)cc12	6.7
COc1ccc(S(=O)(=O)Oc2ccc3c(c2)O/C(=C\c2cccnc2)C3=O)cc1	0.0
COC(=O)c1ccc(OCC(=O)c2cccc(OC)c2)cc1	-3.3
CC(C)(C)c1ccc(/C=N/NC(=S)NC2CCCCC2)cc1	421.4*
COC(=O)c1cc(C(=O)c2ccc(C(C)(C)C)cc2)c[nH]1	0.0
Cc1c(NS(=O)(=O)c2ccc(Br)s2)c(=O)n(-c2ccccc2)n1C	5.1
O=C(CCN1C(=O)C2C3C=CC(C3)C2C1=O)N1CCN(c2ccccc2Cl)CC1 (stereo not drawn)	-2.6
O=C(CCN1CCN(S(=O)(=O)c2ccc(Br)cc2)CC1)Nc1ccccc1F	0.0
COc1ccc2nc(NC(=O)Nc3ccccc3)sc2c1	-9.5
O=C(c1ccco1)N1CCN(c2ccc(Cl)c(Cl)c2)CC1	0.0
O=C1CCC([N+](=O)[O-])C(c2ccccc2Cl)N1 (stereo not drawn)	78.6*
CN(C)c1ccc(/C=C/c2ccncc2)cc1	86.8*
CC(C)Cc1nc(N2CCN(C(=O)c3ccco3)CC2)c(C#N)c2c1CCC2	-8.3
CC(=O)c1cc(F)c(N2CCN(C(=O)COc3ccccc3F)CC2)cc1C	6.7
O=c1oc2cc(Cl)ccc2n1CSc1nc2ccccc2s1	-3.1
S=C(NCc1ccccc1)N1CCn2cccc2C1c1cccnc1 (stereo not drawn)	123.5*
O=[N+]([O-])c1ccc(NCCNCCOc2nonc2-c2ccccc2)c([N+](=O)[O-])c1	5.6
Cc1ccc(-c2nnn(CC(=O)N(Cc3ccccc3F)C(C(=O)NC3CCCC3)c3ccncc3)n2)o1 (stereo not drawn)	230.8
CCN(C(=O)c1cn(C)c(=O)c2cc(OC)c(OC)cc12)c1ccccc1C	-81.0
Cc1ccc(S(=O)(=O)N2CCCC2C(=O)OCc2ccco2)cc1 (stereo not drawn)	578.6*
COc1cccc(C(=O)N/N=C2/SCC(=O)N2CCc2ccc(OC)c(OC)c2)c1	4.3
O=C(NCCN1CCOCC1)C1CCC(CNS(=O)(=O)c2ccc(Cl)cc2)CC1 (stereo not drawn)	0.0
COc1cccc2c(C)nc(Nc3nc(CSc4nnc(C)s4)cc(=O)[nH]3)nc12	2.9
O=C(CCCCl)NC(=S)Nc1cc(C(F)(F)F)ccc1N1CCOCC1	-1.6
CCN(C(=O)CSc1nnc(Nc2ccccc2)s1)C1CCS(=O)(=O)C1 (stereo not drawn)	5.9
SMILES	INS promoter act
CC(C)[C@H](NC(=O)c1ccccc1)C(=O)OCC(=O)NCc1ccc(F)cc1	5.3
CCOC(=O)c1cnn(-c2ccccc2)c1-n1cccc1C(=O)C(=O)Nc1ccc(F)cc1	6.9
O=C(Nc1ccccc1)c1ccc2c(c1)OCCO2	8.6
CCc1cccc(NC(=O)C2CCCC2)c1	-5.4
Cc1nnc(NC(=O)CSc2nnc(Cc3ccccc3)n2-c2ccccc2)s1	660.0*
O=C1c2cccnc2C(=O)N1Cc1ccccc1	-12.5
O=C(c1ccco1)N1CCN(C(c2ccccn2)c2nnnn2C2CCCC2)CC1 (stereo not drawn)	195.2
Cc1ccc(C(=O)NCc2ccco2)cc1S(=O)(=O)N1CCOCC1	5.4
COc1cc(CNCc2cccs2)ccc1OCC(N)=O	2.4
CC(C)c1ccccc1NS(=O)(=O)N(C)C	380.0*
O=C1NC(=O)C(CC(=O)N(Cc2ccco2)C2(C(=O)NC3CCCC3)CCCCC2)N1 (stereo not drawn)	0.0
Cc1c(NC(=O)CCN2C(=O)c3ccccc3C2=O)c(=O)n(-c2ccccc2)n1C	0.0
Nc1c(C(=O)Nc2ccc(F)cc2)nnn1-c1cccc(C(F)(F)F)c1	7.1
O=C(Nc1ccc(S(=O)(=O)N2CCCCC2)cc1)c1ccncc1	8.3
COc1ccc(C2CC2/C(=N/O)c2ccccc2)cc1 (stereo not drawn)	0.0
COc1cc(OC)cc(-c2nn[nH]n2)c1	-3.4
S=C1NCCc2ccccc2C1c1ccccc1Cl (stereo not drawn)	468.8*
O=C1C(Cl)=C(NCC2CCCO2)C(=O)N1CCc1ccccc1 (stereo not drawn)	608.3*
CCOC(=O)C1CN(S(=O)(=O)c2ccc(C)cc2)CCN1S(=O)(=O)c1ccc(C)cc1 (stereo not drawn)	386.7
O=C(CN1C(=O)S/C(=C/C=C/c2ccccc2)C1=O)Nc1ccc(C(=O)O)cc1	550.0*
CCn1c(SCC(N)=O)nnc1-c1ccc(S(=O)(=O)N2CCN(C)CC2)cc1	186.4
O=S(=O)(Nc1ncnc2sc3c(c12)CCC3)c1ccc(Cl)s1	107.1
COc1ccc(/C=N/NC(N)=S)cc1OC(=O)c1ccccc1	3.6
O=C(CCCc1cccs1)Nc1nc(-c2ccc(F)cc2)cs1	-7.4
O=C(Nc1cccc2c1CCCC2)c1cc([N+](=O)[O-])cc([N+](=O)[O-])c1	-6.7
SMILES	INS promoter act
N#C/C(=C\c1ccc(OC(=O)c2ccc(Br)s2)cc1)c1nc2ccccc2[nH]1	9.1
O=C1C(Cl)=C(NCCc2ccccc2)C(=O)N1CCc1ccccc1	-8.7
CN(c1cccc(NC(=O)COc2ccc(Cl)cc2Cl)c1)S(C)(=O)=O	-5.6
COc1ccc(/C=N/NC(=O)c2cc(=O)[nH]c3ccccc23)cc1OC	0.0
O=c1oc2ccc(Br)cc2cc1S(=O)(=O)c1ccc(F)cc1	8.1
COCCNC(=S)NNc1cccc(C(=O)O)c1	-9.1
O=C(COCc1nc2ccccc2c(=O)[nH]1)NCC1CCCCC1	486.2*
CC(C)=CCC(C)(C)C1OCCN1C(=O)Nc1ccccc1 (stereo not drawn)	-8.6
Cc1sc(NC(=O)C2CCCO2)c(C#N)c1C (stereo not drawn)	-9.4
CC(C)c1nc(-c2ccccc2)c(-c2ccccc2)[nH]1	-87.0
Cc1ccc(C(=O)OCC(=O)N(C)C2CCS(=O)(=O)C2)cc1[N+](=O)[O-] (stereo not drawn)	-7.1
CC(C)(C)C(=O)c1cn(CC(=O)NCc2ccc3c(c2)OCO3)c2ccccc12	7.1
CCC(NC(=O)COc1ccc([N+](=O)[O-])cc1)c1ccccc1 (stereo not drawn)	-66.7
CCC(CC)C(=O)Nc1cccc(C(=O)Nc2nccs2)c1	75.7*
CC[n+]1c(/C=C(\C)Nc2ccccc2)sc2ccccc21	8.1
CCCN1C(=O)c2ccc(C(=O)Nc3nccs3)cc2C1=O	475.0*
Cc1ccc(OCCOCCOc2cccc3cccnc23)c(Br)c1	8.3
COc1ccc(C2Nc3ccccc3C(=O)N2c2ccc(C)cc2)cc1Cn1nc(C)c([N+](=O)[O-])c1C (stereo not drawn)	129.0*
Cc1cc(NC(=O)c2ccc(S(=O)(=O)N(C)CC3CCCO3)cc2)no1 (stereo not drawn)	414.3*
COc1cc(/C=N/NC(=O)c2ccncc2)ccc1OCc1cnc(Cl)s1	239.5*
O=C(CN1CCCc2ccccc21)NCc1ccccc1Cl	8.8
COc1ccc(C2(C(=O)NCc3ccco3)CCCC2)cc1OC	-2.7
COc1cc(NC(C(=O)Nc2cccc(C(C)=O)c2)c2ccccc2)cc(OC)c1OC (stereo not drawn)	3.1
O=C(O)c1cccc(NC(=O)C2C3C=CC(C3)C2C(=O)O)c1 (stereo not drawn)	4.9
Nc1ccc2c3c(cccc13)C(=O)N(c1ccccc1)C2=O	164.7
CSc1nnc(SCC2=NNC(=O)SC2)s1	-8.3
Cc1c(Nc2nc3ccccc3nc2N2CCN(c3ccccc3)CC2)c(=O)n(-c2ccccc2)n1C	-6.1
NC(=O)[C@@H]1CCCCNc2c(I)cc([N+](=O)[O-])cc2C(=O)N[C@@H](CCC(=O)O)C(=O)N[C@@H](CO)C(=O)N1	-60.0
